ChEMBL document CHEMBL3286193, “Discovery of a series of 2,5-diaminopyrimidine covalent irreversible inhibitors of Bruton's tyrosine kinase with in vivo antitumor activity” (J Med Chem, 2014)
Converted amounts (≈) assume the structure as drawn. The source made the active and inactive calls. The calls are words filed in the database; no cut-off is given here.

Assays:
RL = assay: Cytotoxicity against human RL cells assessed as growth inhibition at 1 to 10 uM after 72 hrs by CellTiter-Glo luminescent cell viability assay; assay type: functional, cell-based
[1] = target: Tyrosine-protein kinase JAK3 (Homo sapiens, UniProt P52333); assay: Inhibition of Jak3 (unknown origin) after 1 hr by HTRF assay
Chain of Tyrosine-protein kinase JAK3 (P52333 whole entry): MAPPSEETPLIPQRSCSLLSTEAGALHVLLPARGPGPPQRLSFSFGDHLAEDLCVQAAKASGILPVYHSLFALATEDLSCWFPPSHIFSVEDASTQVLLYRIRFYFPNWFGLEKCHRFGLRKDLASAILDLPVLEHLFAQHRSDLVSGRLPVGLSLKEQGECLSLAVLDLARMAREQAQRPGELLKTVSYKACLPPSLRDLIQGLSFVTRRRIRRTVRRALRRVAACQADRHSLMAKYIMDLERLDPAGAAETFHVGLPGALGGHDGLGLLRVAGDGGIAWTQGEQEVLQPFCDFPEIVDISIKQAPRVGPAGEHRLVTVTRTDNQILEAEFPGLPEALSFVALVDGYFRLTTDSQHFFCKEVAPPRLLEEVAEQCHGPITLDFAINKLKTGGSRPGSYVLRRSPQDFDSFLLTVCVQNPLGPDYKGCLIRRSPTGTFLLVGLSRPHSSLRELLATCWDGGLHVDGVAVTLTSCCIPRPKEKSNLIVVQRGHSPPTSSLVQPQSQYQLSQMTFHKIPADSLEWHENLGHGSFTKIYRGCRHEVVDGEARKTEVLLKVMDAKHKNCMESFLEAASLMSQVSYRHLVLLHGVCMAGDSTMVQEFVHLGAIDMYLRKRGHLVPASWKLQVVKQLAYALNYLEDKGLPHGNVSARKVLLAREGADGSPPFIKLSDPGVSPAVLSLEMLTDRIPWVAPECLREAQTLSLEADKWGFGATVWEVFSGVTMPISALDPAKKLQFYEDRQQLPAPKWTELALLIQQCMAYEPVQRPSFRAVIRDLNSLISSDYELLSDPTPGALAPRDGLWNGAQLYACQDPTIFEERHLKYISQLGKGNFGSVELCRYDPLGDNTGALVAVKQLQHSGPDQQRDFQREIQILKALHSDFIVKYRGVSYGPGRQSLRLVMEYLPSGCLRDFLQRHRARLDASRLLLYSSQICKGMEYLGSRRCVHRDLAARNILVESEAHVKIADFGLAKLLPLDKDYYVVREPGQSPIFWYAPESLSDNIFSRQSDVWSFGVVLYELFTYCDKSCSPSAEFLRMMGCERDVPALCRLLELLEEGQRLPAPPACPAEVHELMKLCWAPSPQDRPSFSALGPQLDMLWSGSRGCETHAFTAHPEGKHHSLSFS
Summary of the method: (§1)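 Recombinant kinases tested by HTRF KinEase protocol. Enzyme preincubated with inhibitor for a fixed 10 min. IC50 values are means of duplicates.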

[2] = target: Tyrosine-protein kinase JAK2 (Homo sapiens) (UniProt O60674); assay: Inhibition of JAK2 (unknown origin) at 0.5 uM by [33P]-ATP filter binding assay
Summary of the method: (§2)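 Kinase panel of 18 enzymes; inhibition tested at 0.5 μM. Values are means of duplicates.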

[3] = target: Tyrosine-protein kinase ABL1 (Homo sapiens) (UniProt P00519); assay: Inhibition of ABL (unknown origin) at 0.5 uM by [33P]-ATP filter binding assay; summary of the method: as §2
Chain of Tyrosine-protein kinase ABL1 (Homo sapiens) (P00519 whole entry): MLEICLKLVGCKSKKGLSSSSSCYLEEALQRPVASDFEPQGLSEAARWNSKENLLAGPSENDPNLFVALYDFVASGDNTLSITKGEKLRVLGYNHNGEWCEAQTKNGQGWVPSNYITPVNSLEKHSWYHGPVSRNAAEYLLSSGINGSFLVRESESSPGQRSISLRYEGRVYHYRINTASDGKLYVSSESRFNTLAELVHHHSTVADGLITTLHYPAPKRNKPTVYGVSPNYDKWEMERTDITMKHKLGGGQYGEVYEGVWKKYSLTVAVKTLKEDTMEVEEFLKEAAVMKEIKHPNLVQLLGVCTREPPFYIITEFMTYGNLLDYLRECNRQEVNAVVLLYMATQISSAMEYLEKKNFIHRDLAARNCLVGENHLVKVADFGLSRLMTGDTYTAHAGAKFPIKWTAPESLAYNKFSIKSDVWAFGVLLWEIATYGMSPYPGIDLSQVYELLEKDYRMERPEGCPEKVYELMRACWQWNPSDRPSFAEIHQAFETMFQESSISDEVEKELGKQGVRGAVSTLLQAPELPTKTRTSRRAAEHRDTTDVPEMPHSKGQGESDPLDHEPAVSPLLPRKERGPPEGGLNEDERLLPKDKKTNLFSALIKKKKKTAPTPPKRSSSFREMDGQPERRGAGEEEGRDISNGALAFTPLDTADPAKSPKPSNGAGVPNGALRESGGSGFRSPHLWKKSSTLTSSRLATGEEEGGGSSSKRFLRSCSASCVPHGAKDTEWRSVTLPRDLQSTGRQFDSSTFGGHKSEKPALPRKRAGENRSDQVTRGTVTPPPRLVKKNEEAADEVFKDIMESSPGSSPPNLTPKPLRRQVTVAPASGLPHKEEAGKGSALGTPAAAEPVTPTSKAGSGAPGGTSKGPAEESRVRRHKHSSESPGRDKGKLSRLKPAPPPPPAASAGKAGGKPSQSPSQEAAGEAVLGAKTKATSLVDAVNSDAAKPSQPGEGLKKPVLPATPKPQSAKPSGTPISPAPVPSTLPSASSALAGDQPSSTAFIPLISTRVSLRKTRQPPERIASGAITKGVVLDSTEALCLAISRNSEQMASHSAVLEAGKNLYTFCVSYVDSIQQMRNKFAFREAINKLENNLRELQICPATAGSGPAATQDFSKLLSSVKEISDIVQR

[4] = target: Receptor tyrosine-protein kinase erbB-2 (Homo sapiens, UniProt P04626); assay: Inhibition of HER2 (unknown origin) after 1 hr by HTRF assay; summary of the method: as §1
Mus musculus = assay: Toxicity in CB17 SCID mouse xenografted with human DOHH2 cells assessed as body weight fluctuations at 20 mg/kg, iv qd administered for 14 days measured over 14 days of compound treatment; assay type: organism-based, DOHH-2; parameters: dose 20 mg/kg, route intravenous; settings: in vivo, 336 h
Summary of the method: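 DoHH2 subcutaneous xenograft in female CB17/SCID mice (5 × 10⁶ cells; dosing from ~167 mm³ mean tumor volume; n = 6/group). Daily tail-vein dosing for 14 consecutive days. Body weights followed over time across the study.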

[5] = target: Tyrosine-protein kinase BTK (Homo sapiens, UniProt Q06187); assay: Binding affinity to Btk kinase domain (387 to 659) (unknown origin) assessed as compound-protein covalent adduct formation at Cys481 residue at 1:3 protein to compound molar ratio incubated for 3 hrs at 0 degC followed by overnight incubation with trypsin at 37 degC by LC-MS analysis
Chain of Tyrosine-protein kinase BTK (Q06187 whole entry, the tested form may be a part): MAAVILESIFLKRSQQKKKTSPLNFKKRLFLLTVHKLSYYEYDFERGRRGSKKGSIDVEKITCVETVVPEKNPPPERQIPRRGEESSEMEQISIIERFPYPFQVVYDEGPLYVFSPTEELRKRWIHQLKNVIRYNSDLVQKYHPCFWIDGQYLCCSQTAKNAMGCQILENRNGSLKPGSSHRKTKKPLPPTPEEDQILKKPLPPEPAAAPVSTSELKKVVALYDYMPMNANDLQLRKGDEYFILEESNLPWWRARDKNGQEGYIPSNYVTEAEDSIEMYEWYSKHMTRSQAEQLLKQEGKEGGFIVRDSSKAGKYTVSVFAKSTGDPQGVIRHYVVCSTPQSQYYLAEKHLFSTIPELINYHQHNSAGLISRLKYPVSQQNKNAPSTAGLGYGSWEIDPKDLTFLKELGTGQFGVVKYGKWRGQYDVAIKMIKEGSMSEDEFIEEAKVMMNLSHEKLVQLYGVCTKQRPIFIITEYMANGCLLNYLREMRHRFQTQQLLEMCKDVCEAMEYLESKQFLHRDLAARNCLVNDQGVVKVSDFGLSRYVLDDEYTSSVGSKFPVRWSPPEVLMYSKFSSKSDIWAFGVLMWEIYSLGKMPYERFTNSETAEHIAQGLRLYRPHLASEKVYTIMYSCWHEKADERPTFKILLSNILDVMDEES
Summary of the method: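 Covalent Btk kinase-domain adduct digested with trypsin. Resulting peptide fragments analyzed by mass spectrometry to locate the modified residue.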

[6] = Half life in ICR mouse at 1 mg/kg, iv by LC-MS analysis; assay type: ADME, organism-based; parameters: dose 1 mg/kg, route intravenous; settings: in vivo
Summary of the method: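 ICR mice (n = 3) given a single intravenous injection at 1 mg/kg. Blood sampled at various time points and analyzed by LC−MS to derive t1/2, CL and Vss.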

[7] = target: Tyrosine-protein kinase ITK/TSK (Homo sapiens, UniProt Q08881); assay: Inhibition of Itk (unknown origin) after 1 hr by HTRF assay; summary of the method: as §1
Chain of Tyrosine-protein kinase ITK/TSK (Q08881 whole entry): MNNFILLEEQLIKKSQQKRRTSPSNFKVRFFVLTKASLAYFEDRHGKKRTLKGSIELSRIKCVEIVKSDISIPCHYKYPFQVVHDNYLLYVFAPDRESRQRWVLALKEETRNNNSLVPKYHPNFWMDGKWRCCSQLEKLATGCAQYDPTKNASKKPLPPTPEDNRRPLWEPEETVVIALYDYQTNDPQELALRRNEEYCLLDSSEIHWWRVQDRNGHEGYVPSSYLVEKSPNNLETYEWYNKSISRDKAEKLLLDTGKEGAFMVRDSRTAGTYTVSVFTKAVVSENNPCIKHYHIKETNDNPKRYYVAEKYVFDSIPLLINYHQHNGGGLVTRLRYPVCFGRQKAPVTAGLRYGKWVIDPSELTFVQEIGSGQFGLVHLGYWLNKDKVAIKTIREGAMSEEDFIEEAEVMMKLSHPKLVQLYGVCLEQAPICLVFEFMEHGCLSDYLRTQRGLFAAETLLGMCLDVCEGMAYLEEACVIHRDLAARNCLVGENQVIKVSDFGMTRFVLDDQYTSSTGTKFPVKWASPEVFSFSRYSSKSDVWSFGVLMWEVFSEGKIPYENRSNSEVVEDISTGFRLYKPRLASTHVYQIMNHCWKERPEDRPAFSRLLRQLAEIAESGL

[8] = Plasma concentration in CB17 SCID mouse xenografted with human DOHH2 cells at 10 mg/kg, iv qd administered for 14 days measured at 2 hrs post last dose; assay type: ADME, organism-based, DOHH-2; parameters: dose 10 mg/kg, route intravenous
Summary of the method: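 Female CB17/SCID mice were given 5 × 10⁶ DoHH2 cells subcutaneously. When tumours averaged ~167 mm³, mice were randomised into four groups (n = 6/group). Dosing was by tail-vein injection once daily for 14 consecutive days. Plasma compound levels were determined at 2 and 24 h after the final dose.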

[9] = Cytotoxicity against human Pfeiffer cells assessed as growth inhibition after 72 hrs by CellTiter-Glo luminescent cell viability assay; assay type: functional; settings: Homo sapiens, Pfeiffer, 72 h
Summary of the method: (§3)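 Lymphoma cells seeded at 5000 cells/well, incubated 24 h, then exposed to compounds for 72 h. Viability read by CellTiter-Glo luminescence. GI50 from dose−response curves, mean of two or three independent experiments in triplicate.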

[10] = Plasma concentration in CB17 SCID mouse xenografted with human DOHH2 cells at 20 mg/kg, iv qd administered for 14 days measured at 2 hrs post last dose; assay type: ADME, organism-based, DOHH-2; parameters: dose 20 mg/kg, route intravenous
Summary of the method: (§4)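 Same DoHH2 xenograft study in female CB17/SCID mice, tail-vein dosing once daily for 14 days. Plasma compound concentrations determined at 2 and 24 h after the last administration.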

WSU-NHL = assay: Cytotoxicity against human WSU-NHL cells assessed as growth inhibition after 72 hrs by CellTiter-Glo luminescent cell viability assay; assay type: functional; summary of the method: as §3
[11] = Half life in mouse liver microsomes by LC-MS/MS analysis; assay type: ADME
Summary of the method: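 Liver microsomes incubated with compound and NADPH at 37 °C. Samples taken at several time points, centrifuged, and supernatants analyzed by LC−MS/MS. t1/2 and CL calculated by first-order kinetics. Testosterone, propranolol and clozapine served as positive controls.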

[12] = target: Tyrosine-protein kinase TXK (Homo sapiens, UniProt P42681); assay: Inhibition of Rlk (unknown origin) after 1 hr by HTRF assay; summary of the method: as §1
Chain of Tyrosine-protein kinase TXK (P42681 whole entry): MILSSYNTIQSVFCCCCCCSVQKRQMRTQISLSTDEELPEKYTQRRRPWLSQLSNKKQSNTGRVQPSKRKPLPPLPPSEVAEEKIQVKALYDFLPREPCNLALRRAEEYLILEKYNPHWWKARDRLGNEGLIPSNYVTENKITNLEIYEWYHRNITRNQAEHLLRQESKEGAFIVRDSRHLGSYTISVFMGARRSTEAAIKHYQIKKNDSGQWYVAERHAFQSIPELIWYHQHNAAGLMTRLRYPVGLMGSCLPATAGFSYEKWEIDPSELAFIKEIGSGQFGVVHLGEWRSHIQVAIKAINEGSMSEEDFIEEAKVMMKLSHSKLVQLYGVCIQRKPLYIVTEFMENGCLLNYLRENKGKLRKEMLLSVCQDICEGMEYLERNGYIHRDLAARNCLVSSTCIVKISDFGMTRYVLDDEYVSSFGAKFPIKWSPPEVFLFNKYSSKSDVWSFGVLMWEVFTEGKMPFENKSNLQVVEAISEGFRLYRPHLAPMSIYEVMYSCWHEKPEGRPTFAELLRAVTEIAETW

[13] = Solubility of the compound in FaSSIF; assay type: ADME
[14] = Plasma concentration in CB17 SCID mouse xenografted with human DOHH2 cells at 20 mg/kg, iv qd administered for 14 days measured at 24 hrs post last dose; assay type: ADME, organism-based, DOHH-2; parameters: dose 20 mg/kg, route intravenous; summary of the method: as §4
[15] = target: Tyrosine-protein kinase Tec (Homo sapiens, UniProt P42680); assay: Inhibition of Tec (unknown origin) after 1 hr by HTRF assay; summary of the method: as §1
Chain of Tyrosine-protein kinase Tec (P42680 whole entry): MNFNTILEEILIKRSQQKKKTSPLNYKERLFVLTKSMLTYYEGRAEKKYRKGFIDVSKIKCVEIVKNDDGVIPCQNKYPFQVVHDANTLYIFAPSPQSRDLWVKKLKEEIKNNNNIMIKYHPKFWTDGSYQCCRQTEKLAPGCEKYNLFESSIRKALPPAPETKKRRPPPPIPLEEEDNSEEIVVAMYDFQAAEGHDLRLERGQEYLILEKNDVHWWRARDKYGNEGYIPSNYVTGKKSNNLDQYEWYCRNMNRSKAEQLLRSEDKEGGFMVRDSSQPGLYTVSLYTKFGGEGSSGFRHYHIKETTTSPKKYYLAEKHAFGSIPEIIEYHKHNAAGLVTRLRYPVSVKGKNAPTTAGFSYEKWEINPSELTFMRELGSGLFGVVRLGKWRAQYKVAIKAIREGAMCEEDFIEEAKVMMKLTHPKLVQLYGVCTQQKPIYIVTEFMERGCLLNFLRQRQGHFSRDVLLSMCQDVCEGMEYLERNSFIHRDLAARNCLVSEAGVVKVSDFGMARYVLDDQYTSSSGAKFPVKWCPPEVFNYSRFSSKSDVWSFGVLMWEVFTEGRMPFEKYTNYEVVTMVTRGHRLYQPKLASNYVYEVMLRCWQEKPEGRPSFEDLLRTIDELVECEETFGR

SU-DHL10 = assay: Cytotoxicity against human SU-DHL10 cells assessed as growth inhibition at 1 to 10 uM after 72 hrs by CellTiter-Glo luminescent cell viability assay; assay type: functional, cell-based
WSU-DLCL2 = assay: Cytotoxicity against human WSU-DLCL2 cells assessed as growth inhibition at 1 to 10 uM after 72 hrs by CellTiter-Glo luminescent cell viability assay; assay type: functional, cell-based

IC50 [1]: 2680 nM
inhibition [2]: Active
inhibition [3]: Active
IC50 [4]: 19 nM
Activity [5]: Active
half-life [6]: 2.8 h
IC50 [7]: > 30000 nM
concentration at 2 h [8]: 378 ng/mL
concentration at 2 h [10]: 2100 ng/mL
half-life [11]: 0.64 h
IC50 [12]: 1.9 nM
solubility [13]: 7.02 µM (≈ 3.93 µg/mL)
concentration at 24 h [14]: 13 ng/mL
IC50 [15]: 8.2 nM
Compound: C=CC(=O)Nc1cccc(Nc2ncc(NC(=O)c3cc(NC(=O)c4cccc(C(F)(F)F)c4)ccc3C)cn2)c1
growth inhibition (GI) (RL): Active
Activity (Mus musculus): Non-toxic
GI50 [9]: 8 nM
GI50 (WSU-NHL): 31 nM
growth inhibition (GI) (SU-DHL10): Active
growth inhibition (GI) (WSU-DLCL2): Active
